Measurements from ChEMBL document CHEMBL2021780, “Antineoplastic agents. 548. Synthesis of iodo- and diiodocombstatin phosphate prodrugs” (J Nat Prod, 2012).
In brackets after ≈: the same amount, converted by molar mass. Activity calls are given as the source filed them. The rule behind the calls is not given here.

Assays:
HUVEC [1] = test: Antiangiogenic activity in HUVEC assessed as reduction of number of junctions at 0.01 ug/ml after 24 hrs by matrigel assay relative to control; assay type: functional
In short: (§1)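 Commercial HUVECs grown in EGM-2 were seeded at 2 × 10⁵ cells/mL onto Matrigel, which had been polymerized 15 min at rt and then 30 min at 37 °C, per NCI DTP protocol. Compound was added and cells were incubated 24 h, then imaged by inverted microscopy. Cord length and junction number were scored against untreated control on a scale from − (none) to +++ (same as control), with ++ = 50% of control.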

SW-1736 = test: Growth inhibition of human SW1736 cells after 48 hrs by sulforhodamine B assay; assay type: functional; conditions: SW-1736, 48 h
HUVEC [2] = test: Antiangiogenic activity in HUVEC assessed as reduction of number of junctions at 0.001 ug/ml after 24 hrs by matrigel assay relative to control; assay type: functional; conditions: Homo sapiens; in short: as §1
DU-145 = test: Growth inhibition of human DU145 cells after 48 hrs by sulforhodamine B assay; assay type: functional; conditions: DU-145, 48 h
In short: (§2)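 NCI sulforhodamine B assay. Cells were seeded in 5% FBS/RPMI-1640 and incubated 24 h. Serial compound dilutions were then added for 48 h. Cells were fixed with trichloroacetic acid, stained with SRB and read by microplate reader. GI50 is the concentration giving 50% reduction in net protein increase, calculated from optical density data.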

[3] = Displacement of [3H]colchicine from tubulin at 1 uM after 10 mins
In short: (§3)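 [³H]colchicine binding: 1.0 μM tubulin with 5.0 μM [³H]colchicine and compound, incubated 10 min at 37 °C. The tubulin–colchicine complex was separated from unbound label by retention on DEAE-cellulose filters. Result is inhibition of radiolabel binding.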

[4] = Growth inhibition of human KAT4 cells after 48 hrs by sulforhodamine B assay; assay type: functional; conditions: KAT-4, 48 h
Micrococcus luteus [5] = test: Antibacterial activity against Micrococcus luteus Presque Isle 456 by broth microdilution method; assay type: functional
In short: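 Broth microdilution per NCCLS bacterial (M7-A5) and yeast standards. Compounds were reconstituted in sterile DMSO and diluted in the appropriate medium just before testing. MIC is the lowest concentration giving complete inhibition of visible growth (optically clear). Assays were repeated on separate days.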

HUVEC [6] = test: Antiangiogenic activity in HUVEC assessed as reduction of cord length at 0.0001 ug/ml after 24 hrs by matrigel assay relative to control; assay type: functional; conditions: Homo sapiens
In short: (§4)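 Matrigel was polymerised in wells (15 min rt, then 30 min 37 °C). HUVECs (2 × 10⁵ cells/mL) were added with compound and incubated 24 h, then imaged by inverted microscope. Cord length and junction number were scored semi-quantitatively versus untreated control (− none to +++ same as control).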

HUVEC [7] = test: Antiangiogenic activity in HUVEC assessed as cell growth at 0.001 ug/ml after 24 hrs by sulforhodamine B assay relative to control; assay type: functional, Homo sapiens
HUVEC [8] = test: Antiangiogenic activity in HUVEC assessed as cell growth at 0.00001 ug/ml after 24 hrs by sulforhodamine B assay relative to control; assay type: functional; conditions: Homo sapiens, read-out: Activity
HUVEC [9] = test: Antiangiogenic activity in HUVEC assessed as reduction of number of junctions at 0.0001 ug/ml after 24 hrs by matrigel assay relative to control; assay type: functional; conditions: Homo sapiens; in short: as §4
MCF7 = test: Growth inhibition of human MCF7 cells after 48 hrs by sulforhodamine B assay; assay type: functional; conditions: MCF7, 48 h; in short: as §2
HUVEC [10] = test: Antiangiogenic activity in HUVEC assessed as cell growth at 0.01 ug/ml after 24 hrs by sulforhodamine B assay relative to control; assay type: functional, Homo sapiens
HUVEC [11] = test: Antiangiogenic activity in HUVEC assessed as cell growth inhibition after 48 hrs by sulforhodamine B assay; assay type: functional, cell-based; conditions: Homo sapiens
In short: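 HUVECs were grown in EGM-2 medium and tested with the standard SRB growth assay following NCI Developmental Therapeutics Program Matrigel antiangiogenesis protocols. IC50 (concentration causing 50% inhibition) was calculated from plotted data.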

P388 = test: Growth inhibition of mouse P388 cells after 48 hrs by Z1 Beckman/Coulter particle counter analysis; assay type: functional; conditions: P388, 48 h, read-out: ED50 (the source's name)
In short: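 Mouse P388 leukemia cells were incubated 24 h in 10% horse serum/Fisher medium, then exposed 48 h to serial compound dilutions. ED50 was calculated from cell counts on a Coulter Z1 particle counter.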

[12] = Displacement of [3H]colchicine from tubulin at 10 uM after 10 mins; in short: as §3
[13] = Inhibition of purified tubulin assembly after 20 mins
In short: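 Purified tubulin at 10 μM in 0.8 M monosodium glutamate (pH 6.6), 0.4 mM GTP and 4% (v/v) DMSO, with varying compound concentrations. Extent of assembly was measured after 20 min at 30 °C.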

KM-20L2 = test: Growth inhibition of human KM20L2 cells after 48 hrs by sulforhodamine B assay; assay type: functional; conditions: KM-20L2, 48 h; in short: as §2
NCI-H460 = test: Growth inhibition of human NCI-H460 cells after 48 hrs by sulforhodamine B assay; assay type: functional; conditions: NCI-H460, 48 h; in short: as §2
HUVEC [14] = test: Antiangiogenic activity in HUVEC assessed as reduction of cord length at 0.01 ug/ml after 24 hrs by matrigel assay relative to control; assay type: functional; in short: as §1
HUVEC [15] = test: Antiangiogenic activity in HUVEC assessed as cell growth at 0.0001 ug/ml after 24 hrs by sulforhodamine B assay relative to control; assay type: functional, Homo sapiens; conditions: Homo sapiens, HUVEC, 24 h; read-out: Activity
BXPC-3 = test: Growth inhibition of human BxPC3 cells after 48 hrs by sulforhodamine B assay; assay type: functional; conditions: BXPC-3, 48 h; in short: as §2
HUVEC [16] = test: Antiangiogenic activity in HUVEC assessed as reduction of cord length at 0.001 ug/ml after 24 hrs by matrigel assay relative to control; assay type: functional; conditions: Homo sapiens; in short: as §1
SF-268 = test: Growth inhibition of human SF268 cells after 48 hrs by sulforhodamine B assay; assay type: functional; conditions: SF-268, 48 h; in short: as §2
Micrococcus luteus [17] = test: Antibacterial activity against Micrococcus luteus assessed per disc; assay type: functional
Neisseria gonorrhoeae [18] = test: Antibacterial activity against Neisseria gonorrhoeae assessed per disc; assay type: functional
[19] = Displacement of [3H]colchicine from tubulin at 5 uM after 10 mins
In short: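 Purified tubulin 1.0 μM incubated with 5.0 μM [³H]colchicine and test compound for 10 min at 37 °C. Tubulin–colchicine complex retained on DEAE-cellulose filters to separate it from unbound label. Read-out is the percent inhibition of radiolabel binding.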

HUVEC [20] = test: Antiangiogenic activity in HUVEC assessed as reduction of number of junctions at 0.1 ug/ml after 24 hrs by matrigel assay relative to control; assay type: functional, cell-based; conditions: Homo sapiens; in short: as §1
HUVEC [21] = test: Antiangiogenic activity in HUVEC assessed as reduction of cord length at 0.1 ug/ml after 24 hrs by matrigel assay relative to control; assay type: functional, cell-based; conditions: Homo sapiens; in short: as §1
HUVEC [22] = test: Antiangiogenic activity in HUVEC assessed as reduction of number of junctions at 0.00001 ug/ml after 24 hrs by matrigel assay relative to control; assay type: functional, cell-based; conditions: Homo sapiens; in short: as §1
HUVEC [23] = test: Antiangiogenic activity in HUVEC assessed as reduction of cord length at 0.00001 ug/ml after 24 hrs by matrigel assay relative to control; assay type: functional, cell-based; conditions: Homo sapiens; in short: as §1
Neisseria gonorrhoeae [24] = test: Antibacterial activity against Neisseria gonorrhoeae ATCC 49226 by broth microdilution method; assay type: functional
In short: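 Broth microdilution followed NCCLS standard methods. Compounds were reconstituted in sterile DMSO and diluted in the appropriate medium immediately before testing. MIC was taken as the lowest concentration giving no visible growth (optically clear). Assays were repeated on separate days.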

HUVEC [25] = test: Antiangiogenic activity in HUVEC assessed as cell growth at 1 ug/ml after 24 hrs by sulforhodamine B assay relative to control; assay type: functional; conditions: Homo sapiens, read-out: Activity
[26] = Solubility of the compound in water; assay type: physicochemical; conditions: buffer
In short: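 Solubility expressed as amount dissolving in 1 mL H₂O at 25 °C.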

HUVEC [27] = test: Antiangiogenic activity in HUVEC assessed as cell growth at 0.1 ug/ml after 24 hrs by sulforhodamine B assay relative to control; assay type: functional, Homo sapiens
[28] = Homo sapiens, HUVEC, 24 h, read-out: Activity

| Structure (SMILES) | Activity (HUVEC [1]; Homo sapiens) | Activity (HUVEC [2]) | GI50 (DU-145) [µg/mL] | inhibition [3] [%] | Activity (HUVEC [6]) | Activity (HUVEC [9]) | GI50 (MCF7) [µg/mL] | IC50 (HUVEC [11]) [µg/mL] | EC50 (P388) [µg/mL] | IC50 [13] [nM] | GI50 (KM-20L2) [µg/mL] | GI50 (NCI-H460) [µg/mL] | Activity (HUVEC [14]; Homo sapiens) | GI50 (BXPC-3) [µg/mL] | Activity (HUVEC [16]) | GI50 (SF-268) [µg/mL] | other results |
| --- | --- | --- | --- | --- | --- | --- | --- | --- | --- | --- | --- | --- | --- | --- | --- | --- | --- |
| COc1ccc(/C=C\c2cc(I)c(OC)c(I)c2)cc1O | Active | Active | 0.0021 (≈ 4.13 nM) | 95 | inactive | inactive | 0.0027 (≈ 5.31 nM) | 0.00028 (≈ 0.551 nM) | 0.0028 (≈ 5.51 nM) | 1500 | 0.15 (≈ 295 nM) | 0.0034 (≈ 6.69 nM) | Active | 0.038 (≈ 74.8 nM) | Active | 0.0036 (≈ 7.09 nM) | GI50 (SW-1736): 1.2 µg/mL (≈ 2360 nM); GI50 [4]: 0.039 µg/mL (≈ 76.8 nM); MIC (Micrococcus luteus [5]): 4 µg/mL (≈ 7870 nM); growth at 0.001 µg/mL (HUVEC [7]; [28]): 8%; growth at 10 pg/mL (HUVEC [8]): 87%; growth at 0.01 µg/mL (HUVEC [10]; [28]): 4%; inhibition [12]: 100%; growth at 0.0001 µg/mL (HUVEC [15]): 84% |
| COc1ccc(/C=C\c2cc(OC)c(OC)c(OC)c2)cc1O [COMBRETASTATIN A4] | – | – | 0.0008 (≈ 2.53 nM) | 81 | – | – | – | – | 0.0003 (≈ 0.948 nM) | – | 0.061 (≈ 193 nM) | 0.0006 (≈ 1.9 nM) | – | 0.39 (≈ 1230 nM) | – | < 0.001 | MIC (Micrococcus luteus [17]): 25 µg; MIC (Neisseria gonorrhoeae [18]): 25 µg; inhibition [19]: 95% |
| COc1ccc(/C=C\c2cc(I)c(OC)c(OC)c2)cc1OP(=O)(O)O | Active | Active | – | – | inactive | inactive | – | – | – | – | – | – | Active | – | Active | – | Activity (HUVEC [20]): Active; Activity (HUVEC [21]): Active; Activity (HUVEC [22]): inactive; Activity (HUVEC [23]): inactive |
| COc1ccc(/C=C\c2cc(I)c(OC)c(I)c2)cc1OP(=O)([O-])[O-].[Na+].[Na+] | – | – | 0.242 | – | – | – | 0.066 | 0.051 | 0.03 | > 40000 | > 1 | 0.327 | – | > 1 | – | – | Activity (HUVEC [1]): 75%; MIC (Neisseria gonorrhoeae [24]): 32 µg/mL; Activity (HUVEC [7]): >100%; Activity (HUVEC [10]): >100%; growth at 1 µg/mL (HUVEC [25]): -7%; solubility [26]: 2000 µg/mL; Activity (HUVEC [14]): 75%; Activity (HUVEC [27]): -2% |
